The record followed here is ChEMBL document CHEMBL2321859, “Cytotoxic betulin-derived hydroxypropargylamines trigger apoptosis” (Bioorg Med Chem, 2013).

Data set [1] concerns A549. Kind of data set: Cell cycle arrest in human A549 cells assessed as accumulation at G2/M phase by acridine orange/propidium iodide staining. It is filed as functional, cell-based.
Data set [2] deals with A549. Briefly: Induction of apoptosis in human A549 cells assessed as DNA fragmentation by DNA laddering assay. It is filed as functional, cell-based. The gist of the method: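 DNA fragmentation was checked by DNA laddering in treated human cancer cells, as an indicator of apoptotic cell death.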
For data set [3], the system named is A549. Briefly: Induction of apoptosis in human A549 cells assessed as chromatin condensation by acridine orange/propidium iodide staining. It is filed as functional, cell-based.
The next data set relates to MCF7. Kind of data set: Cytotoxicity against human MCF7 cells assessed as cell viability after 96 hrs by SRB assay. It counts as functional, cell-based. Conditions: Homo sapiens, MCF7, 96 h.
The subject of the next data set is NIH3T3. Kind of data set: Cytotoxicity against mouse NIH/3T3 cells assessed as cell viability after 96 hrs by SRB assay. It is filed as cell-based. Particulars: NIH3T3, 96 h. Background: In SRB staining, fixed cells bind dye roughly in proportion to their protein.
A further data set has as its system DLD-1. Kind of data set: Cytotoxicity against human DLD1 cells assessed as cell viability after 96 hrs by SRB assay. Conditions: Homo sapiens, DLD-1, 96 h. It counts as functional, cell-based.
Data set [4] can be described thus: Cytotoxicity against human 518A2 cells assessed as cell viability after 96 hrs by SRB assay. It counts as functional, cell-based. Particulars: Homo sapiens, 518A2, 96 h.
The nature of data set [5]: Cytotoxicity against human Lipo cells assessed as cell viability after 96 hrs by SRB assay. It is filed as functional, cell-based. Conditions: Homo sapiens, Lipo, 96 h.
The next data set concerns A2780. Briefly: Cytotoxicity against human A2780 cells assessed as cell viability after 96 hrs by SRB assay. Particulars: Homo sapiens, A2780, 96 h. It counts as functional, cell-based.
Data set [6] has as its system A549. Briefly: Induction of apoptosis in human A549 cells assessed as membrane blebbing by acridine orange/propidium iodide staining. It is filed as functional, cell-based.
Data set [7] can be described thus: Cytotoxicity against human A253 cells assessed as cell viability after 96 hrs by SRB assay. It counts as functional, cell-based. Particulars: Homo sapiens, A253, 96 h.
Data set [8] deals with A549. Briefly: Induction of apoptosis in human A549 cells assessed as cell shrinking by acridine orange/propidium iodide staining. It is filed as functional, cell-based.
A further data set concerns 8505C. Briefly: Cytotoxicity against human 8505C cells assessed as cell viability after 96 hrs by SRB assay. It counts as functional, cell-based. Particulars: Homo sapiens, 8505C, 96 h.
For data set [9], the system named is A549. Briefly: Cytotoxicity against human A549 cells assessed as cell viability after 96 hrs by SRB assay. It is filed as functional, cell-based. Particulars: Homo sapiens, A549, 96 h.
Another data set deals with SW-1736. Kind of data set: Cytotoxicity against human SW1736 cells assessed as cell viability after 96 hrs by SRB assay. It is filed as functional, cell-based. Particulars: Homo sapiens, SW-1736, 96 h.
The test system of data set [10] is A549. Kind of data set: Induction of apoptosis in human A549 cells assessed as early apoptotic cells at 10 uM after 6 hrs by annexin V/propidium iodide staining-based FACS flow cytometric analysis relative to control. It counts as functional. Summed up:
(§1)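 A549 cells incubated 6 h with compound, then analysed by FACS annexin V/propidium iodide assay. Phosphatidylserine translocation to the outer membrane was taken as the early-apoptosis marker. Cells were scored as percentage dying by necrosis versus programmed cell death. Betulinic acid and maslinic acid were the reference standards.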
Background: In flow cytometry, cells or beads pass a laser one at a time.

The nature of data set [11]: Solubility of the compound in water/DMSO mixture. It is filed as physicochemical. Particulars: water/DMSO mixture; read-out: solubility. The gist of the method: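 Solubility was measured in water/DMSO (95:5, v/v) by HPLC with UV/vis detection.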
Data set [12] concerns A549. Briefly: Induction of apoptosis in human A549 cells assessed as early apoptotic cells at 5 uM after 6 hrs by annexin V/propidium iodide staining-based FACS flow cytometric analysis relative to control. It counts as functional. The gist of the method: as §1

Each structure is given as a SMILES string. Activity calls are given as the source filed them. The rule behind the calls is not given here.

As to `C=C(C)[C@@H]1CC[C@]2([C@@H](O)C#CCN(CCC)CCC)CC[C@]3(C)[C@H](CC[C@@H]4[C@@]5(C)CC[C@H](OC(C)=O)C(C)(C)[C@@H]5CC[C@]43C)[C@@H]12.CI`, the result in the data set on A549 [1], in the data set on A549 [2], with A549 [3], in the data set with A549 [6] and with A549 [8] was Active. Further, the IC50 with MCF7 came out at 3.2 µM; in the data set on NIH3T3, 6.8 µM; in the data set with DLD-1, 4.8 µM; in data set [4], 4.6 µM; in [5] it was 4.3 µM; in the data set on A2780, 2.3 µM. For the same molecule, the IC50 in data set [7] was found to be 3.5 µM; with 8505C, 4.1 µM; in the data set on A549 [9], 4.5 µM; in the data set on SW-1736, 3.2 µM. Moreover, the Activity in the data set on A549 [10] is given as over 90%.
Consider `C=C(C)[C@@H]1CC[C@]2([C@H](O)C#CCN3CCOCC3)CC[C@]3(C)[C@H](CC[C@@H]4[C@@]5(C)CC[C@H](OC(C)=O)C(C)(C)[C@@H]5CC[C@]43C)[C@@H]12.Cl`, for which the concentration for half-maximal inhibition (IC50) came out at 7.7 µM with MCF7; 7.2 µM in the data set on NIH3T3; 5 µM in the data set with DLD-1; 7 µM in data set [4]; 2.4 µM in data set [5]; 4.1 µM in the data set with A2780. Besides, the IC50 in data set [7] was found to be 5.2 µM; in the data set with 8505C, 7.2 µM; with A549 [9], 7.6 µM; in the data set on SW-1736, 8.9 µM. The solubility in data set [11] is 192 µg/mL. The Activity in the data set on A549 [12] is recorded as over 90%.
Turning to `C=C(C)[C@@H]1CC[C@]2([C@@H](O)CCCN(C(C)C)C(C)C)CC[C@]3(C)[C@H](CC[C@@H]4[C@@]5(C)CC[C@H](O)C(C)(C)[C@@H]5CC[C@]43C)[C@@H]12`, the result in the data set with A549 [1], in the data set with A549 [2], in the data set on A549 [3], in the data set on A549 [6] and in the data set with A549 [8] was Active. Further, the IC50 in the data set on MCF7 worked out at 0.7 µM; with NIH3T3 it was 1.7 µM; with DLD-1, 2.3 µM; in data set [4], 2.1 µM; in data set [5] it was 2.3 µM; in the data set with A2780, 1.6 µM. Also, the IC50 in data set [7] amounted to 1.8 µM; with 8505C, 2.3 µM; with A549 [9], 2.2 µM; in the data set on SW-1736 it was 1.7 µM. Also, the Activity in the data set on A549 [10] is listed as over 90%.

Broadly, the IC50 is the concentration at which inhibition is half-maximal. By solubility is commonly meant the dissolved amount per volume that the medium holds.
